In ChEMBL document CHEMBL1121566, “Synthesis and aldose reductase inhibitory activity of 7-sulfamoylxanthone-2-carboxylic acids” (J Med Chem, 1980):
The source made the active and inactive calls. No cut-off for these calls is given here.

What was measured:
[1] = target: Aldo-keto reductase family 1 member B1 (Oryctolagus cuniculus) (UniProt P15122); experiment: Antiallergic agent with Aldose reductase Inhibitory Activity at 10E-5 M concentration
How it was run: (§1)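 Enzyme was from frozen rabbit lenses, homogenized in water and spun at 10000g. The 50–75% ammonium sulfate fraction was dissolved in 0.05 M NaCl. The assay used 0.067 M phosphate pH 6.0 and 2 × 10^-5 M NADPH, and was started with 5 × 10^-4 M D,L-glyceraldehyde (final). NADPH loss was followed at 340 nm for 2 min at 37 °C. Inhibitors were dissolved in minimal 0.1 N NaOH and diluted with water.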

[2] = target: Aldo-keto reductase family 1 member B1 (Oryctolagus cuniculus) (UniProt P15122); experiment: Percent inhibition of rabbit lens aldose reductase in vitro at 10E-4 M concentration; how it was run: as §1
[3] = target: Aldo-keto reductase family 1 member B1 (Oryctolagus cuniculus) (UniProt P15122); experiment: Antiallergic agent with Aldose reductase Inhibitory Activity at 10E-6 M concentration; how it was run: as §1
[4] = test system: Aldose reductase (Oryctolagus cuniculus); experiment: In vitro inhibitory activity towards rabbit lens aldose reductase; Active

Compound | inhibition [1] [%] | inhibition [2] [%] | inhibition [3] [%] | inhibition [4]
O=C(O)c1ccc2oc3ccc(OCC(O)CO)cc3c(=O)c2c1 (stereo not given) | 46 | 88 | 8 | –
O=C(O)c1ccc2oc3ccccc3c(=O)c2c1 | 10 | 20 | 0 | –
COCC[S+]([O-])c1ccc2oc3ccc(C(=O)O)cc3c(=O)c2c1 (stereo not given) | 12 | 65 | 4 | –
CC(C)N(C)S(=O)(=O)c1ccc2oc3ccc(C(=O)O)cc3c(=O)c2c1 | 69 | 89 | 17 | –
C[S+]([O-])c1ccc2oc3ccc(C(=O)O)cc3c(=O)c2c1 (stereo not given) | 20 | 63 | 0 | –
CC(C)NS(=O)(=O)c1ccc2oc3ccc(C(=O)O)cc3c(=O)c2c1 | 30 | 72 | 0 | –
CNS(=O)(=O)c1ccc2oc3ccc(C(=O)O)cc3c(=O)c2c1 | 40 | 75 | 25 | –
O=C(O)c1ccc2oc3ccc([S+]([O-])CCO)cc3c(=O)c2c1 (stereo not given) | 50 | 87 | 17 | –
NS(=O)(=O)c1ccc2oc3ccc(C(=O)O)cc3c(=O)c2c1 | 20 | 70 | 10 | –
CN(C)S(=O)(=O)c1ccc2oc3ccc(C(=O)O)cc3c(=O)c2c1 | 87 | 94 | 67 | Active
CN(CCO)S(=O)(=O)c1ccc2oc3ccc(C(=O)O)cc3c(=O)c2c1 | 96 | 100 | 83 | Active
CCN(C)S(=O)(=O)c1ccc2oc3ccc(C(=O)O)cc3c(=O)c2c1 | 81 | 92 | 23 | –
CC(C)CN(C)S(=O)(=O)c1ccc2oc3ccc(C(=O)O)cc3c(=O)c2c1 | 75 | 95 | 25 | –
CC(O)c1ccc2oc3ccc(C(=O)O)cc3c(=O)c2c1 (stereo not given) | 10 | 50 | 10 | –
O=C(O)c1ccc2oc3ccc(S(=O)(=O)N4CCCC4)cc3c(=O)c2c1 | 46 | 85 | 0 | –
O=C(O)c1ccc2oc3ccc(S(=O)(=O)O)cc3c(=O)c2c1 | 43 | 70 | 0 | –
O=C(O)c1ccc2oc3ccc(S(=O)(=O)NCCO)cc3c(=O)c2c1 | 38 | 79 | 0 | –
O=c1c(O)c(-c2ccc(O)c(O)c2)oc2cc(O)cc(O)c12 | 52 | – | 9 | –
O=C(O)c1ccc2oc3ccc(S(=O)(=O)N4CCOCC4)cc3c(=O)c2c1 | 6 | 76 | 0 | –
COC(C)c1ccc2oc3ccc(C(=O)O)cc3c(=O)c2c1 (stereo not given) | 6 | 70 | 0 | –
O=C(O)c1ccc2oc3ccc(S(=O)(=O)CCO)cc3c(=O)c2c1 | 77 | 96 | 50 | –
O=C(O)c1ccc2oc3ccc(SCCO)cc3c(=O)c2c1 | 65 | 93 | 7 | –
O=C(O)c1ccc2oc3ccc(S(=O)(=O)N(CCO)CCO)cc3c(=O)c2c1 | 49 | 89 | 2 | –
